Active and inactive are the calls of the source. The rule behind the calls is not given here.
What was measured:
[1] = test system: Escherichia coli; assay: Antibacterial activity against Escherichia coli O157:H7 CICC 21530 assessed as bacterial growth inhibition incubated for 18 to 24 hrs by microtiter broth dilution method; assay type: functional; details: time 18-24 hrs
In short: (§1)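 Log-phase bacteria grown at 37 °C in MHB, diluted to 10^5 CFU/mL, mixed 1:1 with serial peptide dilutions (peptide diluted in 0.01% acetic acid, 0.2% BSA); 37 °C for 18-24 h. MIC read by OD492 as lowest concentration giving no growth; mean of 3-5 independent experiments.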

[2] = test system: Salmonella paratyphi; assay: Antibacterial activity against Salmonella paratyphi C CICC 21512 assessed as bacterial growth inhibition incubated for 18 to 24 hrs by microtiter broth dilution method; assay type: functional; details: Salmonella enterica, time 18-24 hrs; in short: as §1
[3] = test system: Shigella flexneri; assay: Antibacterial activity against Shigella flexneri CMCC 51571 assessed as bacterial growth inhibition incubated for 18 to 24 hrs by microtiter broth dilution method; assay type: functional; details: time 18-24 hrs
In short: (§2)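 Log-phase cells (grown overnight at 37 °C, subcultured in MHB) diluted to 10^5 CFU/mL in MHB and mixed 1:1 with serial peptide dilutions prepared in 0.01% acetic acid/0.2% BSA. Incubated 37 °C for 18-24 h. MIC is the lowest concentration giving no growth by OD492. Reported as the average of 3-5 independent experiments.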

[4] = test system: Salmonella enterica; assay: Antibacterial activity against Salmonella choleraesuis ATCC 13312 assessed as bacterial growth inhibition incubated for 18 to 24 hrs by broth dilution method; assay type: functional; details: time 18-24 hrs; in short: as §1
[5] = test system: Salmonella typhimurium; assay: Antibacterial activity against Salmonella typhimurium CMCC 51005 assessed as bacterial growth inhibition incubated for 18 to 24 hrs by microtiter broth dilution method; assay type: functional, Salmonella enterica subsp. enterica serovar Typhimurium; details: Salmonella enterica, time 18-24 hrs; in short: as §2
[6] = test system: Salmonella enteritidis; assay: Antibacterial activity against Salmonella enteritidis CICC 21527 assessed as bacterial growth inhibition incubated for 18 to 24 hrs by microtiter broth dilution method; assay type: functional, Salmonella enterica subsp. enterica serovar Enteritidis; details: Salmonella enterica, time 18-24 hrs; in short: as §2
[7] = test system: Staphylococcus aureus; assay: Antibacterial activity against Staphylococcus aureus ATCC 29213 assessed as bacterial growth inhibition incubated for 18 to 24 hrs by microtiter broth dilution method; assay type: functional; details: time 18-24 hrs; in short: as §2
[8] = test system: Staphylococcus aureus; assay: Antibacterial activity against Staphylococcus aureus GIM 1.160 assessed as bacterial growth inhibition incubated for 18 to 24 hrs by microtiter broth dilution method; assay type: functional; details: time 18-24 hrs; in short: as §2
[9] = test system: Listeria monocytogenes; assay: Antibacterial activity against Listeria monocytogenes CICC 21662 assessed as bacterial growth inhibition incubated for 18 to 24 hrs by microtiter broth dilution method; assay type: functional; details: time 18-24 hrs; in short: as §2
[10] = test system: Bacillus pumilus; assay: Antibacterial activity against Bacillus pumilus CMCC 63202 assessed as bacterial growth inhibition incubated for 18 to 24 hrs by microtiter broth dilution method; assay type: functional; details: time 18-24 hrs; in short: as §2
[11] = test system: Pseudomonas fluorescens; assay: Antibacterial activity against Pseudomonas fluorescens CICC 21620 assessed as bacterial growth inhibition incubated for 18 to 24 hrs by microtiter broth dilution method; assay type: functional; details: time 18-24 hrs; in short: as §2
[12] = test system: Candida albicans; assay: Antifungal activity against Candida albicans ATCC 10231 assessed as fungal growth inhibition incubated for 18 to 24 hrs by microtiter broth dilution method; assay type: functional; details: time 18-24 hrs; in short: as §2
[13] = test system: Erythrocyte; assay: Hemolytic activity against human red blood cells assessed as concentration required to cause 10% hemoglobin release measured after 1 hr by microplate reader analysis; assay type: ADME, cell-based
In short: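 Fresh heparinized human RBCs washed three times in 10 mM PBS pH 7.4 and resuspended to about 1% (v/v) (5.4 × 10^8 cells/mL). Mixed 1:1 with peptide in PBS for 1 h at 37 °C, then centrifuged. Supernatant hemoglobin read at A540. PBS set as 0% and 0.1% Triton X-100 as 100% hemolysis. MHC is the concentration causing 10% hemolysis.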

[14] = Therapeutic index, ratio of MHC10 for human RBC to geometric mean of peptide MIC for Escherichia coli O157:H7 CICC 21530; assay type: toxicity; details: human red blood cells (RBC), pooled result: one value given for 11 cell lines, strains, targets or settings, read-out: TI
In short: (§3)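 Therapeutic index = MHC (peptide concentration giving 10% hemolysis of human RBCs, 1 h, 37 °C, A540) divided by geometric mean of MICs from broth microdilution (10^5 CFU/mL in MHB, 37 °C, 18-24 h, OD492).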

[15] = Therapeutic index, ratio of MHC10 for human RBC to geometric mean of peptide MIC for Staphylococcus aureus ATCC 29213; assay type: toxicity; details: human red blood cells (RBC), pooled result: one value given for 9 cell lines, strains, targets or settings, read-out: TI; in short: as §3
[16] = test system: RAW264.7; assay: Cytotoxicity against mouse RAW264.7 cells assessed as increase in cell viability at 64 uM incubated for 24 hrs by MTT assay relative to control; assay type: cell-based; details: raw264.7, 24 h
In short: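 RAW264.7 macrophages were grown in DMEM with 10% FBS, 2 mM glutamine and penicillin/streptomycin at 37 °C in 5% CO2. Cells seeded at 1.0-2.0 × 10^4 per well and treated with peptide (final 0.25-64 µM) for 24 h at 37 °C. MTT at 0.5 mg/mL added for 4 h, formazan dissolved in DMSO, read at 570 nm.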

[17] = test system: Escherichia coli; assay: Antibacterial activity against Escherichia coli O157:H7 CICC 21530 assessed as bacterial growth inhibition incubated for 18 to 24 hrs in presence of 4.5 mM KCl by microtiter broth dilution method (reference value: 0.85 to > 71.5 uM); assay type: functional; details: time 18-24 hrs
[18] = test system: Escherichia coli; assay: Antibacterial activity against Escherichia coli O157:H7 CICC 21530 assessed as bacterial growth inhibition incubated for 18 to 24 hrs in presence of 1 mM MgCl2 by microtiter broth dilution method (reference value: 0.85 to > 71.5 uM); assay type: functional; details: time 18-24 hrs
[19] = test system: Cell membrane; assay: Induction of outer membrane permeabilization in Escherichia coli O157:H7 CICC 21530 assessed as increase in fluorescence intensity by NPN-dye based fluorescence assay; assay type: subcellular; details: dose 0.625-7.5 µM
[20] = test system: Cell membrane; assay: Induction of cell membrane depolarization in Escherichia coli O157:H7 CICC 21530 assessed as increase in fluorescence intensity at 0.5 to 2 times MIC preincubated for 90 mins followed by KCl addition and measured after 15 to 30 mins by DiSC3-5 staining based fluorescence spectroscopic technique; assay type: subcellular; details: time 105-120 min
[21] = test system: HepG2; assay: Cytotoxicity against human HepG2 cells assessed as reduction in cell viability incubated for 24 hrs by MTT assay; assay type: functional, cell-based
In short: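 HepG2 survival measured by MTT assay over a peptide range of 0.25-64 µM.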

[22] = test system: Staphylococcus aureus; assay: Antibacterial activity against Staphylococcus aureus ATCC 29213 assessed as bacterial growth inhibition incubated for 18 to 24 hrs in presence of 150 mM NaCl by microtiter broth dilution method (reference value: 0.43 to > 71.5 uM); assay type: functional; details: time 18-24 hrs
[23] = test system: Staphylococcus aureus; assay: Antibacterial activity against Staphylococcus aureus ATCC 29213 assessed as bacterial growth inhibition incubated for 18 to 24 hrs in presence of 4.5 mM KCl by microtiter broth dilution method (reference value: 0.43 to > 71.5 uM); assay type: functional; details: time 18-24 hrs
[24] = test system: Staphylococcus aureus; assay: Antibacterial activity against Staphylococcus aureus ATCC 29213 assessed as bacterial growth inhibition incubated for 18 to 24 hrs in presence of 1 mM MgCl2 by microtiter broth dilution method (reference value: 0.43 to > 71.5 uM); assay type: functional; details: time 18-24 hrs
[25] = test system: Escherichia coli; assay: Bactericidal activity against Escherichia coli O157:H7 CICC 21530 assessed as bacterial killing at 1 times MIC by time kill assay; assay type: functional, organism-based; details: time 1085.0 min, TDE = time-dependent effect

H-WGRAFRRGVRRLARGGRR-NH2 gave an MIC [1] of 3.67 µM, an MIC [2] of 7.33 µM and an MIC [3] of 7.33 µM. The MIC [4] was 14.7 µM, the MIC [5] was greater than 58.6 µM and the MIC [6] was greater than 58.6 µM. For the same substance, the MIC [7] was 14.7 µM, the MIC [8] was 7.33 µM and the MIC [9] was 7.33 µM. It also gave an MIC [10] greater than 58.6 µM, an MIC [11] of 29.3 µM and an MIC [12] of 29.3 µM. It also gave an MHC10 [13] greater than 58.64 µM, a selectivity ratio [14] of 7.51 and a selectivity ratio [15] of 8. It also gave an Activity [16] of 74.8%, an MIC [17] of 3.67 µM and an MIC [18] of 3.67 µM. For the same substance, the Activity [19] was “Dose-dependent effect”, the Activity [20] was “Active” and the Activity [21] was “Dose-dependent effect”. It also gave an MIC [22] of 14.7 µM, an MIC [23] of 7.33 µM and an MIC [24] of 3.67 µM. The Activity [25] was “Tde”.
Work on H-WGEAFSAGVHRLANGGNG-NH2 yielded an MIC [1] greater than 71.2 µM, an MIC [2] greater than 71.2 µM and an MIC [3] greater than 71.2 µM. For the same substance, the MIC [4] was greater than 71.2 µM, the MIC [5] was greater than 71.2 µM and the MIC [6] was greater than 71.2 µM. For the same substance, the MIC [7] was greater than 71.2 µM, the MIC [8] was greater than 71.2 µM and the MIC [9] was greater than 71.2 µM. For the same substance, the MIC [10] was greater than 71.2 µM, the MIC [11] was greater than 71.2 µM and the MIC [12] was greater than 71.2 µM. It also gave an MHC10 [13] greater than 71.15 µM, a selectivity ratio [14] of 1 and a selectivity ratio [15] of 1. It also gave an Activity [16] of 73.62%, an MIC [17] greater than 71.2 µM and an MIC [18] greater than 71.2 µM. For the same substance, the Activity [20] was “Active”, the Activity [21] was “Dose-dependent effect” and the MIC [22] was greater than 71.2 µM. For the same substance, the MIC [23] was greater than 71.2 µM, the MIC [24] was greater than 71.2 µM and the Activity [25] was “Tde”.
For H-WGRAFSAGVHRLARGGRG-NH2, the MIC [1] was 16.8 µM, the MIC [2] was greater than 67 µM and the MIC [3] was greater than 67 µM. It also gave an MIC [4] of 33.5 µM, an MIC [5] greater than 67 µM and an MIC [6] greater than 67 µM. It also gave an MIC [7] greater than 67 µM, an MIC [8] greater than 67 µM and an MIC [9] of 33.5 µM. It also gave an MIC [10] greater than 67 µM, an MIC [11] greater than 67 µM and an MIC [12] greater than 67 µM. For the same substance, the MHC10 [13] was greater than 67.01 µM, the selectivity ratio [14] was 1.55 and the selectivity ratio [15] was 1.26. For the same substance, the Activity [16] was 87.22%, the MIC [17] was 4.19 µM and the MIC [18] was 67 µM. The Activity [19] was “Dose-dependent effect”, the Activity [20] was “Active” and the Activity [21] was “Dose-dependent effect”. The MIC [22] was greater than 67 µM, the MIC [23] was greater than 67 µM and the MIC [24] was greater than 67 µM. For the same substance, the Activity [25] was “Tde”.
H-WGRAFRRLVRRLARGLRR-NH2 showed an MIC [1] of 6.97 µM, an MIC [2] of 3.49 µM and an MIC [3] of 3.49 µM. For the same substance, the MIC [4] was 13.9 µM, the MIC [5] was 13.9 µM and the MIC [6] was greater than 55.8 µM. The MIC [7] was 3.49 µM, the MIC [8] was 1.74 µM and the MIC [9] was 1.74 µM. The MIC [10] was 55.8 µM, the MIC [11] was 55.8 µM and the MIC [12] was 13.9 µM. For the same substance, the MHC10 [13] was greater than 55.78 µM, the selectivity ratio [14] was 10.3 and the selectivity ratio [15] was 11.8. It also gave an Activity [16] of 64.79%, an MIC [17] of 3.49 µM and an MIC [18] of 6.97 µM. The Activity [19] was “Dose-dependent effect”, the Activity [20] was “Active” and the Activity [21] was “Dose-dependent effect”. The MIC [22] was 6.97 µM, the MIC [23] was 0.87 µM and the MIC [24] was 1.74 µM. The Activity [25] was “Tde”.

Reference: ChEMBL document CHEMBL4765236, “Insights into the Antimicrobial Activity and Cytotoxicity of Engineered α-Helical Peptide Amphiphiles” (J Med Chem, 2016)
